# In ChEMBL document CHEMBL5058577, “EUbOPEN Chemogenomics Library 2 (Multiplex)” (2022):
# Test system: U2OS
# Test: Multiplex assay against U2OS
# Type: toxicity, cell-based
# Details: human
# Method in brief: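 Per cents of healthy-nucleus cells form the tubulin, mitochondrial-mass and membrane-permeability phenotype values. Live cells were stained at seeding with Hoechst33342, BioTracker Green Microtubule Cytoskeleton Dye, MitoTracker Red and Annexin V Alexa Fluor 680. After compound addition they were imaged on a CQ1 microscope at 37°C and 5% CO2, and CellPathfinder machine-learning gating split them into Hoechst high-intensity objects or normal cells, normal cells into healthy, pyknosed or fragmented nuclei, and pyknosed cells into mitotic or apoptotic.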
# [1] = 12 h, 1 µM, compound concentration 1 uM, replicate 1
# [2] = 12 h, 1 µM, compound concentration 1 uM, replicate 2
# [3] = 12 h, 10 µM, compound concentration 10 uM, replicate 1
# [4] = 12 h, 10 µM, compound concentration 10 uM, replicate 2
# [5] = 24 h, 1 µM, compound concentration 1 uM, replicate 1
# [6] = 24 h, 1 µM, compound concentration 1 uM, replicate 2
# [7] = 24 h, 10 µM, compound concentration 10 uM, replicate 1
# [8] = 24 h, 10 µM, compound concentration 10 uM, replicate 2
# [9] = 48 h, 1 µM, compound concentration 1 uM, replicate 1
# [10] = 48 h, 1 µM, compound concentration 1 uM, replicate 2
# [11] = 48 h, 10 µM, compound concentration 10 uM, replicate 1
# [12] = 48 h, 10 µM, compound concentration 10 uM, replicate 2
compound,measurement,setting,value
CN(C)C/C=C/C(=O)Nc1ccc(C(=O)N2CCCC(Nc3ncc(Cl)c(-c4c[nH]c5ccccc45)n3)C2)cc1 (configuration not stated),Population Apoptotic (%),[1],77%
same,Population Fragmented Nuclei (%),[1],31%
same,Population Healthy Nuclei (%),[1],60%
same,Population Hoechst High Intensity Objects (%),[1],2%
same,Population Membrane Permeable-Phenotype (%),[1],5%
same,Population Mitochondria Different-Phenotype (%),[1],3%
same,Population Mitotic Cells (%),[1],22%
same,Population Normal (%),[1],97%
same,Population Pyknosed Nuclei (%),[1],8%
same,Population Tubulin-Different-Phenotype (%),[1],4%
same,Total Cell Count,[1],228
same,Population Apoptotic (%),[2],83%
same,Population Fragmented Nuclei (%),[2],18%
same,Population Healthy Nuclei (%),[2],77%
same,Population Hoechst High Intensity Objects (%),[2],0%
same,Population Membrane Permeable-Phenotype (%),[2],6%
same,Population Mitochondria Different-Phenotype (%),[2],5%
same,Population Mitotic Cells (%),[2],16%
same,Population Normal (%),[2],99%
same,Population Pyknosed Nuclei (%),[2],4%
same,Population Tubulin-Different-Phenotype (%),[2],8%
same,Total Cell Count,[2],139
same,Population Apoptotic (%),[3],80%
same,Population Fragmented Nuclei (%),[3],31%
same,Population Healthy Nuclei (%),[3],47%
same,Population Hoechst High Intensity Objects (%),[3],5%
same,Population Membrane Permeable-Phenotype (%),[3],33%
same,Population Mitochondria Different-Phenotype (%),[3],40%
same,Population Mitotic Cells (%),[3],20%
same,Population Normal (%),[3],94%
same,Population Pyknosed Nuclei (%),[3],20%
same,Population Tubulin-Different-Phenotype (%),[3],49%
same,Total Cell Count,[3],233
same,Population Apoptotic (%),[4],75%
same,Population Fragmented Nuclei (%),[4],25%
same,Population Healthy Nuclei (%),[4],54%
same,Population Hoechst High Intensity Objects (%),[4],2%
same,Population Membrane Permeable-Phenotype (%),[4],23%
same,Population Mitochondria Different-Phenotype (%),[4],42%
same,Population Mitotic Cells (%),[4],25%
same,Population Normal (%),[4],97%
same,Population Tubulin-Different-Phenotype (%),[4],37%
same,Total Cell Count,[4],121
same,Population Apoptotic (%),[5],93%
same,Population Fragmented Nuclei (%),[5],34%
same,Population Healthy Nuclei (%),[5],53%
same,Population Hoechst High Intensity Objects (%),[5],2%
same,Population Membrane Permeable-Phenotype (%),[5],7%
same,Population Mitochondria Different-Phenotype (%),[5],2%
same,Population Mitotic Cells (%),[5],6%
same,Population Normal (%),[5],97%
same,Population Pyknosed Nuclei (%),[5],11%
same,Population Tubulin-Different-Phenotype (%),[5],6%
same,Total Cell Count,[5],271
same,Population Apoptotic (%),[6],100%
same,Population Fragmented Nuclei (%),[6],21%
same,Population Healthy Nuclei (%),[6],67%
same,Population Hoechst High Intensity Objects (%),[6],0%
same,Population Membrane Permeable-Phenotype (%),[6],8%
same,Population Mitotic Cells (%),[6],0%
same,Population Normal (%),[6],99%
same,Population Tubulin-Different-Phenotype (%),[6],5%
same,Total Cell Count,[6],164
same,Population Apoptotic (%),[7],87%
same,Population Fragmented Nuclei (%),[7],39%
same,Population Healthy Nuclei (%),[7],35%
same,Population Hoechst High Intensity Objects (%),[7],9%
same,Population Membrane Permeable-Phenotype (%),[7],22%
same,Population Mitochondria Different-Phenotype (%),[7],33%
same,Population Mitotic Cells (%),[7],12%
same,Population Normal (%),[7],90%
same,Population Pyknosed Nuclei (%),[7],25%
same,Population Tubulin-Different-Phenotype (%),[7],29%
same,Total Cell Count,[7],239
same,Population Apoptotic (%),[8],97%
same,Population Fragmented Nuclei (%),[8],31%
same,Population Hoechst High Intensity Objects (%),[8],5%
same,Population Membrane Permeable-Phenotype (%),[8],21%
same,Population Mitochondria Different-Phenotype (%),[8],28%
same,Population Mitotic Cells (%),[8],2%
same,Population Normal (%),[8],94%
same,Population Pyknosed Nuclei (%),[8],32%
same,Population Tubulin-Different-Phenotype (%),[8],17%
same,Total Cell Count,[8],135
same,Population Apoptotic (%),[9],94%
same,Population Fragmented Nuclei (%),[9],29%
same,Population Healthy Nuclei (%),[9],60%
same,Population Hoechst High Intensity Objects (%),[9],3%
same,Population Membrane Permeable-Phenotype (%),[9],10%
same,Population Mitochondria Different-Phenotype (%),[9],3%
same,Population Mitotic Cells (%),[9],5%
same,Population Normal (%),[9],96%
same,Population Pyknosed Nuclei (%),[9],10%
same,Population Tubulin-Different-Phenotype (%),[9],5%
same,Total Cell Count,[9],339
same,Population Apoptotic (%),[10],96%
same,Population Fragmented Nuclei (%),[10],10%
same,Population Healthy Nuclei (%),[10],77%
same,Population Membrane Permeable-Phenotype (%),[10],3%
same,Population Mitotic Cells (%),[10],3%
same,Population Pyknosed Nuclei (%),[10],12%
same,Population Tubulin-Different-Phenotype (%),[10],3%
same,Total Cell Count,[10],221
same,Population Apoptotic (%),[11],100%
same,Population Fragmented Nuclei (%),[11],50%
same,Population Healthy Nuclei (%),[11],17%
same,Population Hoechst High Intensity Objects (%),[11],15%
same,Population Membrane Permeable-Phenotype (%),[11],47%
same,Population Mitochondria Different-Phenotype (%),[11],27%
same,Population Mitotic Cells (%),[11],0%
same,Population Normal (%),[11],84%
same,Population Pyknosed Nuclei (%),[11],32%
same,Population Tubulin-Different-Phenotype (%),[11],38%
same,Total Cell Count,[11],251
same,Population Healthy Nuclei (%),[12],18%
same,Population Hoechst High Intensity Objects (%),[12],9%
same,Population Membrane Permeable-Phenotype (%),[12],26%
same,Population Mitochondria Different-Phenotype (%),[12],19%
same,Population Normal (%),[12],90%
same,Population Pyknosed Nuclei (%),[12],31%
same,Population Tubulin-Different-Phenotype (%),[12],23%
same,Total Cell Count,[12],157
